Assay results: ChEMBL document CHEMBL1123532, “Conformationally defined adrenergic agents. 3. Modifications to the carbocyclic ring of 5,6-dihydroxy-1-(2-imidazolinyl)tetralin: improved separation of alpha 1 and alpha 2 adrenergic activities” (J Med Chem, 1986)
“And” between values parts separate entries of the source, which are not always exact repeats. Equal entries are not always repeated. The source made the active and inactive calls. No cut-off for these calls is given here.

Key:
[1] = target: T1, Adrenergic receptor alpha-1 (Homo sapiens) (UniProt P35348+P25100+P35368); experiment: Compound was evaluated for alpha-1 adrenergic receptor activity in isolated rabbit aortic tissue, effective dose of norepinephrine (NE); settings: Oryctolagus cuniculus; target entry is the homologue from another species
Outline: (§1)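 Helical aortic strip in 10-mL bath of Krebs buffer, pH 7.4, under 2 g initial tension and equilibrated 1 h with four washes. Cumulative norepinephrine curve run from 1 × 10^-8 to 1 × 10^-3 M, each response allowed to plateau. After washout, tension reset to 2 g and a cumulative test-compound curve run in the same tissue. Isometric contraction recorded; molar ED50 taken for each.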

[2] = target: T2, Adrenergic receptor alpha-2 (Homo sapiens) (UniProt P08913+P18825+P18089); experiment: Compound was evaluated for alpha-2 adrenergic receptor activity in the phenoxybenzamine (PBZ) - pretreated dog saphenous vein, effective dose of norepinephrine (NE); assay type: tissue-based; settings: Canis lupus familiaris, target entry is the homologue from another species
Outline: (§2)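 Beagle lateral saphenous vein rings (3-4 mm, either sex) in bicarbonate buffer with cocaine, hydrocortisone and propranolol, gassed with 95% O2/5% CO2 at 37 °C, pH 7.45, under 2 g. After maximal NE (1 × 10^-4 M) contraction and 60 min wash, exposed to phenoxybenzamine 1 × 10^-7 M for 30 min, then washed 60 min. Control cumulative NE curve, washout, then test-compound curve in the same tissue. Molar ED50 from isometric contraction.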

[3] = target: T2, Adrenergic receptor alpha-2 (Homo sapiens); experiment: Compound was evaluated for alpha-2 adrenergic receptor activity in the phenoxybenzamine (PBZ) - pretreated dog saphenous vein, effective dose (CPD); assay type: tissue-based; settings: Canis lupus familiaris, target entry is the homologue from another species; outline: as §2
[4] = Compound was evaluated for the percent of maximum response of the tissue to NE; assay type: functional
[5] = target: T1, Adrenergic receptor alpha-1 (Homo sapiens); experiment: Compound was evaluated for alpha-1 adrenergic receptor activity in isolated rabbit aortic tissue, effective dose (CPD); settings: Oryctolagus cuniculus; target entry is the homologue from another species; outline: as §1
[6] = target: T2, Adrenergic receptor alpha-2 (Homo sapiens); experiment: Compound was evaluated for alpha-2 adrenergic receptor activity in the phenoxybenzamine (PBZ) - pretreated dog saphenous vein, effective dose (CPD); inactive; assay type: tissue-based; settings: Canis lupus familiaris, target entry is the homologue from another species
[7] = Compound was evaluated for the percent of maximum response of the tissue to NE; IA=Inactive; assay type: functional
[8] = target: T1, Adrenergic receptor alpha-1 (Homo sapiens); experiment: Compound was evaluated for alpha-1 adrenergic activity in isolated rabbit aortic tissue, effective dose (CPD); assay type: tissue-based; settings: Oryctolagus cuniculus; Aorta; target entry is the homologue from another species; outline: as §1
[9] = target: T1, Adrenergic receptor alpha-1 (Homo sapiens); experiment: Compound was evaluated for alpha-1 adrenergic activity in isolated rabbit aortic tissue, effective dose of norepinephrine (NE); assay type: tissue-based; settings: Oryctolagus cuniculus; Aorta; target entry is the homologue from another species
Outline: (§3)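 Helical aortic strip in Krebs buffer (pH 7.4) at 2 g initial tension, equilibrated 1 h with four washes; isometric contraction recorded. Cumulative norepinephrine curve (1 × 10^-8 to 1 × 10^-3 M), each step to plateau; washes every 10-15 min for 60-90 min, tension reset to 2 g, then cumulative test-compound curve in the same tissue. Molar ED50 values; index (ED50 NE/ED50 CPD) computed per experiment.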

[10] = target: T1, Adrenergic receptor alpha-1 (Homo sapiens); experiment: Compound was evaluated for alpha-1 adrenergic receptor activity in isolated rabbit aortic tissue, effective dose (CPD); IA=Inactive; settings: Oryctolagus cuniculus; target entry is the homologue from another species; outline: as §3
[11] = target: T2, Adrenergic receptor alpha-2 (Homo sapiens); experiment: Compound was evaluated for alpha-2 adrenergic receptor activity in the phenoxybenzamine (PBZ) - pretreated dog saphenous vein, effective dose (CPD); Inactive; assay type: tissue-based; settings: Canis lupus familiaris, target entry is the homologue from another species; outline: as §2

`Oc1ccc2c(c1O)SCC[C@@H]2C1=NCCN1` showed an ED50 [1] of 219 nM, an ED50 [2] of 526 nM and an ED50 [3] of 19 nM. For the same compound, the Emax [4] was 129 and 105 and the ED50 [5] was 20 nM.
For `CCC1(CC)CC[C@H](C2=NCCN2)c2ccc(O)c(O)c21`, the ED50 [1] was 98 nM, the ED50 [2] was 603 nM and the Emax [4] was 44. For the same compound, the ED50 [6] was “inactive”, the Emax [7] was “inactive” and the ED50 [5] was 47000 nM.
For `C[C@]1(C2=NCCN2)CCCc2c1ccc(O)c2O`, the ED50 [1] was 41 nM, the ED50 [2] was 924 nM and the ED50 [3] was 6100 nM. The Emax [4] was 69 and 76 and the ED50 [5] was 16600 nM.
Compound `C[C@@H]1CCc2c(ccc(O)c2O)[C@H]1C1=NCCN1` has an ED50 [8] of 4390 nM, an ED50 [1] of 48 nM and an ED50 [2] of 560 nM. It also gave an ED50 [3] of 4500 nM.
For `Oc1ccc2c(c1O)CC[C@@H](c1ccccc1)[C@@H]2C1=NCCN1`, the ED50 [9] was 73 nM, the ED50 [10] was “inactive” and the ED50 [2] was 519 nM. The ED50 [3] was “inactive” and the Emax [7] was “inactive”.
In the case of `CC1(C)CC[C@H](C2=NCCN2)c2ccc(O)c(O)c21`, the ED50 [11] is reported as “inactive”, the ED50 [1] is reported as 125 nM and the ED50 [2] is reported as 1240 nM. The Emax [4] was 100, the Emax [7] was “inactive” and the ED50 [5] was 284 nM.
With `Oc1ccc2c(c1O)CCCC2C1=NCCN1` (stereo unspecified) the ED50 [1] was 140 nM, the ED50 [2] was 720 nM and the ED50 [3] was 5 nM. The Emax [4] was 114 and 102 and the ED50 [5] was 17 nM.
Work on `Oc1ccc2c(c1O)OCC[C@@H]2C1=NCCN1` yielded an ED50 [1] of 67 nM, an ED50 [2] of 720 nM and an ED50 [3] of 35 nM. The Emax [4] was 118 and 107 and the ED50 [5] was 35 nM.
